Test results as given in ChEMBL document CHEMBL3112571, “Benzimidazole CB2 agonists: design, synthesis and SAR” (Bioorg Med Chem Lett, 2014).
pEC50, pIC50: −log10 of the molar value.

Experiments:
Cannabinoid receptor 1 [1] = biological target: T1, Cannabinoid receptor 1 (Homo sapiens, UniProt P21554); assay: Agonist activity at human CB1 receptor expressed in CHO-K1 cells assessed as forskolin-induced cAMP accumulation after 1 hr; assay type: functional, cell-based
Outline: (§1)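 CHO-K1 cells (1000/well) expressing human CB1 or CB2 preincubated with compound 15 min at room temperature, then forskolin at EC70 added for a further 30 min at room temperature. cAMP measured by HTRF (d2-cAMP plus anti-cAMP-cryptate, final 1 h room temperature incubation). Values are the average of N = 1 to 3 results.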

Cannabinoid receptor 2 [2] = biological target: T2, Cannabinoid receptor 2 (Homo sapiens, UniProt P34972); assay: Agonist activity at human CB2 receptor expressed in CHO-K1 cells assessed as forskolin-induced cAMP accumulation after 1 hr relative to control; assay type: functional, cell-based; outline: as §1
T2 sequence (P34972 whole entry): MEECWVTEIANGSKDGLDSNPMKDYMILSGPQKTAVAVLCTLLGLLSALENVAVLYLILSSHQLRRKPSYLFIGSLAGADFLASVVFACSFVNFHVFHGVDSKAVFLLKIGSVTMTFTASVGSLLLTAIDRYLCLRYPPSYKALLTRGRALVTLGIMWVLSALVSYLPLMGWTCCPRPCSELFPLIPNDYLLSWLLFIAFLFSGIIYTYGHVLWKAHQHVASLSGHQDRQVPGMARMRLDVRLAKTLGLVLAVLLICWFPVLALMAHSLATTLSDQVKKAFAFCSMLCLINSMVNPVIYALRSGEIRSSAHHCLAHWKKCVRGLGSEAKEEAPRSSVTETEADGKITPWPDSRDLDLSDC

Cannabinoid receptor 2 [3] = biological target: T2, Cannabinoid receptor 2; assay: Agonist activity at human CB2 receptor expressed in CHO-K1 cells assessed as forskolin-induced cAMP accumulation after 1 hr; assay type: functional, cell-based; outline: as §1
Cannabinoid receptor 1 [4] = biological target: T1, Cannabinoid receptor 1; assay: Agonist activity at human CB1 receptor expressed in CHO-K1 cells assessed as forskolin-induced cAMP accumulation after 1 hr relative to control; assay type: functional, cell-based; outline: as §1
Homo sapiens = species: Homo sapiens; assay: Selectivity ratio of EC50 for human CB1 receptor to EC50 for human CB2 receptor

T1 sequence (P21554 whole entry): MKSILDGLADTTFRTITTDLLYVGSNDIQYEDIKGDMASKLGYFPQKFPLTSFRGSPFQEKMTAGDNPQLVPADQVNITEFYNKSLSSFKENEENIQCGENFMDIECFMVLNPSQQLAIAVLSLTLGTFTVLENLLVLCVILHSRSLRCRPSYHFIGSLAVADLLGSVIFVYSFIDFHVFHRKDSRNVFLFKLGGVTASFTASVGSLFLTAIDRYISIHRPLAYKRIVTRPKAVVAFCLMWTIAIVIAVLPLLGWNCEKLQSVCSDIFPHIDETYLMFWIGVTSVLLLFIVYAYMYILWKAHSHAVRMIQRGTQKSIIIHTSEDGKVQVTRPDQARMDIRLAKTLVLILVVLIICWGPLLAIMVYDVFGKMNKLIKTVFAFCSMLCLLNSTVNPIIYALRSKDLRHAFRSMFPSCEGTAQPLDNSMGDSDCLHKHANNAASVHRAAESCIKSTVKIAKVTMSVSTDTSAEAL

O=C(NC1(CO)CCCCC1)c1nc2c(-c3ccccc3)cccc2[nH]1
pEC50 (Cannabinoid receptor 1 [1]): < 4.77
Emax (Cannabinoid receptor 2 [2]): 82%
pEC50 (Cannabinoid receptor 2 [3]): 6.63

O=C(NCc1ccccc1F)c1nc2c(-c3ccccc3)cccc2[nH]1
pEC50 (Cannabinoid receptor 1 [1]): < 4.77
Emax (Cannabinoid receptor 2 [2]): 49%
pEC50 (Cannabinoid receptor 2 [3]): 6.59

O=C(NCc1cccc(C(F)(F)F)c1)c1nc2c(-c3ccccc3)cccc2[nH]1
pEC50 (Cannabinoid receptor 1 [1]): < 4.77
Emax (Cannabinoid receptor 2 [2]): 69%
pEC50 (Cannabinoid receptor 2 [3]): 6.59

O=C(NCC1(CO)CCCCC1)c1nc2c(-c3ccccc3)cccc2n1CC(F)(F)F
pEC50 (Cannabinoid receptor 1 [1]): < 4.77
Emax (Cannabinoid receptor 2 [2]): 45%
pEC50 (Cannabinoid receptor 2 [3]): 5.70

O=C(NCC1(CO)CCCC1)c1nc2c(-c3ccccc3)cccc2[nH]1
pEC50 (Cannabinoid receptor 1 [1]): < 4.77
Emax (Cannabinoid receptor 2 [2]): 93%
pEC50 (Cannabinoid receptor 2 [3]): 7.61

CCn1c(C(=O)NCC(C)(C)C)nc2c(-c3ccccc3)cccc21
pEC50 (Cannabinoid receptor 1 [1]): 6.04
Emax (Cannabinoid receptor 1 [4]): 87%
Emax (Cannabinoid receptor 2 [2]): 67%
pEC50 (Cannabinoid receptor 2 [3]): 6.31

CCn1c(C(=O)NCC2(CO)CCCC2)nc2c(-c3ccccc3)cccc21
pEC50 (Cannabinoid receptor 1 [1]): < 4.77
Emax (Cannabinoid receptor 2 [2]): 68%
pEC50 (Cannabinoid receptor 2 [3]): 5.90

O=C(NCC1(CO)CCCCC1)c1nc2c(-c3ccccc3)cccc2[nH]1
pEC50 (Cannabinoid receptor 1 [1]): < 4.77
Emax (Cannabinoid receptor 2 [2]): 92%
pEC50 (Cannabinoid receptor 2 [3]): 7.37

CC(C)(C)CNC(=O)c1nc2c(-c3ccccc3)cccc2n1CC(F)(F)F
pEC50 (Cannabinoid receptor 1 [1]): < 4.77
pEC50 (Cannabinoid receptor 2 [3]): < 4.77

CCn1c(C(=O)NCc2ccccc2F)nc2c(-c3ccccc3)cccc21
pEC50 (Cannabinoid receptor 1 [1]): < 4.77
Emax (Cannabinoid receptor 2 [2]): 98%
pEC50 (Cannabinoid receptor 2 [3]): 7.35

CCn1c(C(=O)NCc2ccc(C#N)cc2)nc2c(-c3ccccc3)cccc21
pEC50 (Cannabinoid receptor 1 [1]): < 4.77
Emax (Cannabinoid receptor 2 [2]): 99%
pEC50 (Cannabinoid receptor 2 [3]): 7.08

CCn1c(C(=O)NCc2ccccc2Cl)nc2c(-c3ccccc3)cccc21
Ratio EC50 (Homo sapiens): 92
pEC50 (Cannabinoid receptor 1 [1]): 6.04
Emax (Cannabinoid receptor 1 [4]): 87%
Emax (Cannabinoid receptor 2 [2]): 101%
pEC50 (Cannabinoid receptor 2 [3]): 8.00

O=C(NCc1ccccc1Cl)c1nc2c(-c3ccccc3)cccc2[nH]1
pEC50 (Cannabinoid receptor 1 [1]): < 4.77
Emax (Cannabinoid receptor 2 [2]): 64%
pEC50 (Cannabinoid receptor 2 [3]): 6.35

O=C(NC12CC3CC(CC(C3)C1)C2)c1nc(C(O)c2cccnc2)c2ccccn12 (racemic)
pIC50 (Cannabinoid receptor 1 [1]): 5.41
Activity (Cannabinoid receptor 1 [4]): 82%
Activity (Cannabinoid receptor 2 [2]): 88%
pIC50 (Cannabinoid receptor 2 [3]): 8.35

O=C(NCc1ncccc1F)c1nc2c(-c3ccccc3)cccc2[nH]1
pEC50 (Cannabinoid receptor 1 [1]): < 4.77
Emax (Cannabinoid receptor 2 [2]): 39%
pEC50 (Cannabinoid receptor 2 [3]): 5.84

CCn1c(C(=O)NCc2cncnc2)nc2c(-c3ccccc3)cccc21
pEC50 (Cannabinoid receptor 1 [1]): < 4.77
Emax (Cannabinoid receptor 2 [2]): 89%
pEC50 (Cannabinoid receptor 2 [3]): 5.96

O=C(NCc1cccc(Cl)c1)c1nc2c(-c3ccccc3)cccc2[nH]1
pEC50 (Cannabinoid receptor 1 [1]): < 4.77
Emax (Cannabinoid receptor 2 [2]): 67%
pEC50 (Cannabinoid receptor 2 [3]): 6.78

O=C(NCC(O)CO)c1nc2c(-c3ccccc3)cccc2[nH]1 (stereo not given)
pEC50 (Cannabinoid receptor 1 [1]): < 4.77
Emax (Cannabinoid receptor 2 [2]): 75%
pEC50 (Cannabinoid receptor 2 [3]): 8.20

O=C(NCc1ccccc1)c1nc2c(-c3ccccc3)cccc2[nH]1
pEC50 (Cannabinoid receptor 1 [1]): < 4.77
Emax (Cannabinoid receptor 2 [2]): 64%
pEC50 (Cannabinoid receptor 2 [3]): 6.00

CC(C)(C)CNC(=O)c1nc2c(-c3ccccc3)cccc2[nH]1
Ratio EC50 (Homo sapiens): > 1160
pEC50 (Cannabinoid receptor 1 [1]): < 4.77
Emax (Cannabinoid receptor 2 [2]): 95%
pEC50 (Cannabinoid receptor 2 [3]): 7.83

CCn1c(C(=O)NCc2cccc(Cl)c2)nc2c(-c3ccccc3)cccc21
Ratio EC50 (Homo sapiens): > 425
pEC50 (Cannabinoid receptor 1 [1]): < 4.77
Emax (Cannabinoid receptor 2 [2]): 87%
pEC50 (Cannabinoid receptor 2 [3]): 7.40

O=C(NCC1(CO)CCCC1)c1nc2c(-c3ccccc3)cccc2n1CC(F)(F)F
pEC50 (Cannabinoid receptor 1 [1]): < 4.77
pEC50 (Cannabinoid receptor 2 [3]): < 4.77

O=C(NC12CC3CC(CC(C3)C1)C2)c1nc2c(-c3ccccc3)cccc2[nH]1
Ratio EC50 (Homo sapiens): 65
pEC50 (Cannabinoid receptor 1 [1]): 6.91
Emax (Cannabinoid receptor 1 [4]): 100%
Emax (Cannabinoid receptor 2 [2]): 99%
pEC50 (Cannabinoid receptor 2 [3]): 8.72
